This is an account of results in ChEMBL document CHEMBL4196093, “Small-Molecule Activator of UNC-51-Like Kinase 1 (ULK1) That Induces Cytoprotective Autophagy for Parkinson's Disease Treatment” (J Med Chem, 2018).

Assay [1] addresses T1, Serine/threonine-protein kinase ULK1 (Homo sapiens) (UniProt O75385).
T1 sequence (whole entry): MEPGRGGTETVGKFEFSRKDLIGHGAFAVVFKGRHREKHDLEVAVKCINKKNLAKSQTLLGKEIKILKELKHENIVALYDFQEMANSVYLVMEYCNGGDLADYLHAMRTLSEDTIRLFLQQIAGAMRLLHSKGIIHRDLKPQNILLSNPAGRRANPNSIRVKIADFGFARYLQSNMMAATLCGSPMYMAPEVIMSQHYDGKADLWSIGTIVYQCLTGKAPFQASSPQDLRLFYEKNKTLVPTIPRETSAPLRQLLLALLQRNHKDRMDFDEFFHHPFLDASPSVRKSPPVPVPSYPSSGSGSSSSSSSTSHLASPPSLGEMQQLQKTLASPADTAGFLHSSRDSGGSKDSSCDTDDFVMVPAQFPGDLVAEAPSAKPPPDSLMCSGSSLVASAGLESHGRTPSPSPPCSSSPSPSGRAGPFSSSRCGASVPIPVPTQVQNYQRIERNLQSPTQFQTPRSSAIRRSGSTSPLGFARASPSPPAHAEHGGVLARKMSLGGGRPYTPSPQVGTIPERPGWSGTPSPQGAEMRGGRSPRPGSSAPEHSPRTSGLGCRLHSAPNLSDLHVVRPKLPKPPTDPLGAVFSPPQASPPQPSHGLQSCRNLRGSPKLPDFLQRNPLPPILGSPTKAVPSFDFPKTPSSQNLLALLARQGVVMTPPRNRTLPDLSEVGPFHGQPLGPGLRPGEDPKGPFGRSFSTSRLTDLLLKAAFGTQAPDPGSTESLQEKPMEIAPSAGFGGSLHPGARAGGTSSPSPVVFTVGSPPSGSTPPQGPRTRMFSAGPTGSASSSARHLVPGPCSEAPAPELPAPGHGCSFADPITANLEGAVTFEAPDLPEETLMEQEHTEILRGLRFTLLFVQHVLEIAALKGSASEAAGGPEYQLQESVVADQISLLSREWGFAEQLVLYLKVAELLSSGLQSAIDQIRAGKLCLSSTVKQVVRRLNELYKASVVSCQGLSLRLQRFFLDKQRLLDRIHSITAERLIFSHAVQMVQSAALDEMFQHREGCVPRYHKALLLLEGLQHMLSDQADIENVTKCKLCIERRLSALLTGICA
Description: Induction of human recombinant N-terminal GST tagged-ULK1 (1 to 649 residues) kinase activity expressed in baculovirus infected insect Sf9 cells at 100 nM using MBP as substrate after 60 mins by ADP-glo assay relative to (R)-2-(3-(3,5-Bis(trifluoromethyl)phenyl)thioureido)-N-(2,4-difluorophenyl)-2-phenylacetamide. Put shortly: (§1)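 Recombinant human ULK1 (10 ng) with MBP (0.1 µg/µl)/10 µM ATP and compound at 100 nM in 40 mM Tris pH 7.5, 20 mM MgCl2, 50 µM DTT, 0.1 mg/ml BSA. Incubated 60 min at room temperature; ADP-Glo luminescence read. Three independent experiments, mean ± SEM.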

Assay [2] addresses T2, Serine/threonine-protein kinase ULK1 (Homo sapiens, UniProt O75385).
T2 sequence (O75385 whole entry): T1 sequence (whole entry)
Description: Induction of human recombinant N-terminal GST tagged-ULK1 (1 to 649 residues) kinase activity expressed in baculovirus infected insect Sf9 cells using MBP as substrate after 60 mins by ADP-glo assay. A digest of the protocol:
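ULK1 (10 ng) incubated with MBP (0.1 µg/µl)/10 µM ATP and a compound concentration series in Tris pH 7.5/MgCl2/DTT/BSA buffer for 60 min at room temperature. ADP-Glo luminescence read. EC50 derived from the curve; Emax normalized to maximal response of the reference activator.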
A general note: ADP-Glo first removes unused ATP, then detects ADP through luciferase.

For assay [3], the target named is T1, Serine/threonine-protein kinase ULK1 (Homo sapiens). Description: Induction of ULK1-mediated autophagy in human SH-SY5Y cells at 1 uM after 6 hrs by MDC-staining based flow cytometric analysis relative to control. It counts as cell-based. A digest of the protocol: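 Autophagy scored as percentage of MDC-positive SH-SY5Y cells by flow cytometry after 1 µM compound; mean ± SEM.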

The target is the same in assay [4]. As to the kind of experiment: Induction of human recombinant N-terminal GST tagged-ULK1 (1 to 649 residues) kinase activity expressed in baculovirus infected insect Sf9 cells at 100 nM using MBP as substrate after 60 mins by ADP-glo assay relative to control. Put shortly:
as §1

As usually defined, the EC50 is the midpoint of the concentration-response curve. With `CN1CCN(CC(OC(=O)c2ccc3c(c2)OCO3)c2ccccc2)CC1` (stereo not given), the fold change (FC) in assay [1] was determined as 0.692. The EC50 in assay [2] came out at 54.8 nM. In addition, the figures for the Activity in assay [3] and in assay [4] were 14.7% and 197%, respectively.
As for `O=C(Nc1ccc(F)cc1F)[C@H](NCCc1ccc(F)cc1)c1ccccc1`, the fold change (FC) in assay [1] is 0.742. Also, in assay [2], the EC50 worked out at 40.8 nM. In addition, the Activity in assay [3] was determined as 30.1%; in assay [4] it was 202%.
For the compound `Clc1ccc(CO[C@@H](Cn2ccnc2)c2ccc(Cl)cc2Cl)cc1`, the fold change (FC) in assay [1] stood at 0.324. Moreover, in assay [2], the EC50 worked out at 263 nM.
For the compound `CN1CCN(CC(OC(=O)c2cccc(Br)c2)c2ccccc2)CC1` (stereo not given), the values for the Activity in assay [3] and in assay [4] were 11.4% and 159%, respectively.
Take `C[C@@H](NC(=O)[C@H](NC(=S)Nc1cc(C(F)(F)F)cc(C(F)(F)F)c1)c1ccccc1)c1ccccc1`: the results for the Activity in assay [3] and in assay [4] were 32.9% and 178%, respectively.
The like results for `CN1CCN(CC(OC(=O)c2ccccc2F)c2ccccc2)CC1` (stereo not given) were, in that order, 6.56% and 149%.
The like results for `CN1CCN(CC(OC(=O)Cc2ccccn2)c2ccccc2)CC1` (stereo not given) were, in that order, 9.99% and 143%.
The like results for `C[C@@H](NC(=O)[C@H](NC(=O)Nc1cccc2ccccc12)c1ccccc1)c1ccccc1` were, in that order, 19.6% and 149%.
On to `O=C(Nc1cccc(Cl)c1)N[C@@H](C(=O)Nc1cccc(Br)c1)c1ccccc1`, for which the Activity was found to be 24.1% in assay [3] and 152% in assay [4].
The like results for `CN1CCN(CC(OC(=O)c2ccccc2)c2ccccc2)CC1` (stereo not given) were, in that order, 9.59% and 156%.
The like results for `O=C(Nc1ccc(F)cc1F)[C@H](NCCc1ccc(Br)cc1)c1ccccc1` were, in that order, 28.2% and 171%.
The like results for `CN1CCN(CC(OC(=O)c2ccccc2C(F)(F)F)c2ccccc2)CC1` (stereo not given) were, in that order, 10% and 151%.
In the case of `COc1ccc(N2CCN(CC(OC(=O)c3ccccc3F)c3ccccc3)CC2)cc1` (stereo not given), the figures for the Activity in assay [3] and in assay [4] were 11.8% and 152%, respectively.
The like results for `C[C@@H](NC(=O)[C@H](NC(=S)Nc1ccccc1)c1ccccc1)c1ccccc1` were, in that order, 32.2% and 169%.
Turning to `COc1ccc(CCN[C@@H](C(=O)Nc2ccccc2C)c2ccccc2)cc1OC`, the Activity was 18.1% in assay [3] and 147% in assay [4].
Regarding `COc1ccc(CCNC(=O)N[C@@H](C(=O)Nc2ccccc2Cl)c2ccccc2)cc1OC`, the Activity in assay [3] amounted to 27.9%; in assay [4], 152%.
Regarding `COc1ccc(CCN[C@@H](C(=O)Nc2ccc(F)cc2F)c2ccccc2)cc1OC`, the Activity in assay [3] was determined as 22.4%; in assay [4] it was 151%.
As for `COc1ccc(NC(=O)N[C@@H](C(=O)Nc2ccccc2C)c2ccccc2)cc1`, the Activity in assay [3] is 30.4%; in assay [4], 158%.
Take `COc1cccc(CCN[C@@H](C(=O)Nc2ccccc2C)c2ccccc2)c1`: the figures for the Activity in assay [3] and in assay [4] were 16.2% and 140%, respectively.
Take `COc1ccc(N2CCN(CC(OC(=O)c3cccc(C)c3)c3ccccc3)CC2)cc1` (stereo not given): the Activity in assay [3] was determined as 8.56%; in assay [4], 141%.
On to `O=C(Nc1cccc(Br)c1)[C@H](NC(=S)Nc1ccccc1)c1ccccc1`, for which the Activity in assay [3] came to 32.9%; in assay [4], 176%.
For the compound `Cc1ccc(CCN[C@@H](C(=O)Nc2ccccc2C)c2ccccc2)cc1`, the Activity is 13.8% in assay [3] and 139% in assay [4].
As to `Cc1cccc(C)c1NC(=O)N[C@@H](C(=O)N[C@H](C)c1ccccc1)c1ccccc1`, the values for the Activity in assay [3] and in assay [4] were 16.2% and 144%, respectively.
As to `O=C(Nc1cc(F)ccc1F)[C@H](NC(=S)Nc1ccccc1)c1ccccc1`, the Activity in assay [3] worked out at 39.4%; in assay [4], 197%.
The like results for `COc1ccc(NC(=O)[C@H](NC(=O)NCCc2ccc(OC)c(OC)c2)c2ccccc2)cc1` were, in that order, 21.1% and 141%.
For `Cc1ccccc1NC(=O)[C@H](NC(=S)Nc1cc(C(F)(F)F)cc(C(F)(F)F)c1)c1ccccc1`, the values for the Activity in assay [3] and in assay [4] were 43.1% and 205%, respectively.
As for `Cc1ccccc1NC(=O)[C@H](NCCc1ccc(N(C)C)cc1)c1ccccc1`, the figures for the Activity in assay [3] and in assay [4] were 13.5% and 143%, respectively.
Turning to `COc1ccc(CCNC(=S)N[C@@H](C(=O)Nc2cc(C(F)(F)F)cc(C(F)(F)F)c2)c2ccccc2)cc1OC`, the Activity in assay [3] is 39%; in assay [4], 184%.
As to `COc1ccc(N2CCN(CC(OC(=O)c3cccc(C(F)(F)F)c3)c3ccccc3)CC2)cc1` (stereo not given), the Activity in assay [3] stood at 11.6%; in assay [4] it was 162%.
As for `Cc1ccc(NC(=O)N[C@@H](C(=O)Nc2cccc(Br)c2)c2ccccc2)cc1`, the Activity in assay [3] is 25.4%; in assay [4] it was 147%.
The like results for `COc1ccc(CCNC(=S)N[C@@H](C(=O)Nc2ccccc2)c2ccccc2)cc1OC` were, in that order, 36.7% and 170%.
As to `O=C(Nc1ccccc1Cl)N[C@@H](C(=O)Nc1cc(F)ccc1F)c1ccccc1`, the Activity stood at 19.6% in assay [3] and 144% in assay [4].
On to `Cc1ccccc1NC(=O)[C@H](NCCc1cccc2ccccc12)c1ccccc1`, for which the values for the Activity in assay [3] and in assay [4] were 11% and 137%, respectively.
